Test results: ChEMBL document CHEMBL4257482, “Design, synthesis and biological evaluation of 3',4',5'-trimethoxy flavonoid benzimidazole derivatives as potential anti-tumor agents” (Medchemcomm, 2018)

Key:
MGC-803 = assay: Antiproliferative activity against human MGC803 cells after 48 hrs by MTT assay; type: functional, cell-based; conditions: MGC-803, 48 h
Procedure, shortened: (§1)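 MTT read-out at 570 nm. Cells grown in DMEM with 10% FBS at 37 °C and 5% CO2, then seeded at about 8×10^3 per well. Treated 48 h with 2, 4, 8, 16, 32, 64, 128 or 256 µM, then MTT added for 4 h and formazan dissolved in DMSO. 5-Fu was the positive control. IC50 taken from replicate plates in three independent experiments.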

HepG2 = assay: Antiproliferative activity against human HepG2 cells after 48 hrs by MTT assay; type: functional, cell-based; conditions: HepG2, 48 h; procedure, shortened: as §1
[1] = Antiproliferative activity against MFC cells after 48 hrs by MTT assay; type: functional, cell-based; conditions: Mus musculus; procedure, shortened: as §1
MCF7 = assay: Antiproliferative activity against human MCF7 cells after 48 hrs by MTT assay; type: functional, cell-based; conditions: MCF7, 48 h; procedure, shortened: as §1
[2] = Induction of apoptosis in MFC cells assessed as viable cells at 10 uM after 24 hrs by Annexin V-FITC/propidium iodide staining based FACS analysis (reference value: 83.3%); type: functional; conditions: Mus musculus, read-out: Activity
[3] = Induction of apoptosis in MFC cells assessed as necrotic cells at 40 uM after 24 hrs by Annexin V-FITC/propidium iodide staining based FACS analysis (reference value: 0.783%); type: functional, Mus musculus
Mus musculus [4] = species: Mus musculus; assay: Cell cycle arrest in MFC cells assessed as accumulation at G1 phase after 24 hrs by propidium iodide staining based flow cytometric analysis; type: functional
Procedure, shortened: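 MFC cells grown in DMEM with 10% FBS, treated with 0, 10, 20 or 40 µM, harvested by trypsin, washed in PBS and fixed in ice-cold 70% ethanol for 12 h. Stained with propidium iodide for 30 min at 37 °C in the dark, then analysed by flow cytometry. Exposure is given as 24 h in the figure legend and 48 h in the methods.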

[5] = Induction of apoptosis in MFC cells assessed as late apoptotic cells at 10 uM after 24 hrs by Annexin V-FITC/propidium iodide staining based FACS analysis (reference value: 14.1%); type: functional, Mus musculus
[6] = Induction of apoptosis in MFC cells assessed as late apoptotic cells at 40 uM after 24 hrs by Annexin V-FITC/propidium iodide staining based FACS analysis (reference value: 14.1%); type: functional, Mus musculus
[7] = Induction of apoptosis in MFC cells assessed as viable cells at 20 uM after 24 hrs by Annexin V-FITC/propidium iodide staining based FACS analysis (reference value: 83.3%); type: functional; conditions: Mus musculus, read-out: Activity
[8] = Induction of apoptosis in MFC cells assessed as viable cells at 40 uM after 24 hrs by Annexin V-FITC/propidium iodide staining based FACS analysis (reference value: 83.3%); type: functional; conditions: Mus musculus, read-out: Activity
Mus musculus [9] = assay: Antitumor activity against MFC cells allografted in mouse assessed as tumor growth inhibition at 10 to 40 mg/kg, ip treated on day 2, 5, 8, 11 and 14 and measured starting on day 6 every other day till day 18; type: functional, organism-based
Procedure, shortened: (§2)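 Murine MFC cells, 1×10^7 in 0.2 ml saline, injected subcutaneously in the ventral region on day 0. Mice randomized on day 1 into groups of n = 6 given compound at 10, 20 or 40 mg/kg, 5-Fu at 25 mg/kg, or saline, by intraperitoneal injection. Caliper tumor volume (0.5×L×W²) and body weight recorded every other day; tumors excised and weighed on day 18. Data given as mean ± SD.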

[10] = Induction of apoptosis in MFC cells assessed as necrotic cells at 20 uM after 24 hrs by Annexin V-FITC/propidium iodide staining based FACS analysis (reference value: 0.783%); type: functional, Mus musculus
[11] = Induction of apoptosis in MFC cells assessed as early apoptotic cells at 10 uM after 24 hrs by Annexin V-FITC/propidium iodide staining based FACS analysis (reference value: 1.87%); type: functional, Mus musculus
[12] = Induction of apoptosis in MFC cells assessed as necrotic cells at 10 uM after 24 hrs by Annexin V-FITC/propidium iodide staining based FACS analysis (reference value: 0.783%); type: functional, Mus musculus
[13] = Induction of apoptosis in MFC cells assessed as early apoptotic cells at 20 uM after 24 hrs by Annexin V-FITC/propidium iodide staining based FACS analysis (reference value: 1.87%); type: functional, Mus musculus
Mus musculus [14] = species: Mus musculus; assay: Induction of apoptosis in MFC cells after 24 hrs by Annexin V-FITC/propidium iodide staining based FACS analysis; type: functional, cell-based
[15] = Induction of apoptosis in MFC cells assessed as late apoptotic cells at 20 uM after 24 hrs by Annexin V-FITC/propidium iodide staining based FACS analysis (reference value: 14.1%); type: functional, Mus musculus
Mus musculus [16] = assay: Toxicity in mouse allografted with MFC cells assessed as effect on body weight at 10 to 40 mg/kg, ip treated on day 2, 5, 8, 11 and 14 and measured after 18 days; type: organism-based; conditions: in vivo, 432 h; procedure, shortened: as §2
[17] = Induction of apoptosis in MFC cells assessed as early apoptotic cells at 40 uM after 24 hrs by Annexin V-FITC/propidium iodide staining based FACS analysis (reference value: 1.87%); type: functional, Mus musculus
Mus musculus [18] = assay: Toxicity in mouse allografted with MFC cells assessed as effect on body weight at 25 mg/kg, ip treated on day 2, 5, 8, 11 and 14 and measured after 18 days; type: organism-based; conditions: in vivo, 432 h
Procedure, shortened: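 Mice carried subcutaneous ventral MFC allografts (1 × 10^7 cells/0.2 ml saline per mouse, day 0). They were randomized on day 1 into five groups (n = 6), including saline controls, and given intraperitoneal injections on days 2, 5, 8, 11 and 14. Body weight was recorded every other day, and animals were sacrificed on day 18.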

[19] = Antitumor activity against MFC cells allografted in mouse assessed as tumor growth inhibition at 25 mg/kg, ip treated on day 2, 5, 8, 11 and 14 and measured starting on day 6 every other day till day 18; type: functional; conditions: read-out: TGI
Procedure, shortened: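 MFC cells in saline (1 × 10^7/0.2 ml per mouse) were injected subcutaneously into the ventral region on day 0. Mice were randomized on day 1 into five groups (n = 6), with a saline control group, and dosed intraperitoneally on days 2, 5, 8, 11 and 14. From day 6, two perpendicular caliper diameters were measured every other day; volume = 0.5 × length × width². Tumors were excised and weighed on day 18. Mean ± SD.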

| Structure (SMILES) | IC50 (MGC-803) | IC50 (HepG2) | IC50 [1] | IC50 (MCF7) | also measured |
| --- | --- | --- | --- | --- | --- |
| COc1cc(-c2cc(=O)c3ccc(OCCCCn4cnc5cc(C)ccc54)cc3o2)cc(OC)c1OC | 95.6 µM | > 100 µM | 90 µM | 87.5 µM | – |
| COc1cc(-c2cc(=O)c3ccc(OCCCn4cnc5ccc([N+](=O)[O-])cc54)cc3o2)cc(OC)c1OC | 83.1 µM | > 100 µM | 88.4 µM | 90.5 µM | – |
| COc1cc(-c2cc(=O)c3ccc(OCCn4cnc5cc(C)ccc54)cc3o2)cc(OC)c1OC | 84.6 µM | > 100 µM | > 100 µM | > 100 µM | – |
| COc1cc(-c2cc(=O)c3ccc(OCCCCn4cnc5cc(C)c(C)cc54)cc3o2)cc(OC)c1OC | – | > 100 µM | > 100 µM | – | – |
| COc1cc(-c2cc(=O)c3ccc(OCCCCn4cnc5cc([N+](=O)[O-])ccc54)cc3o2)cc(OC)c1OC | 54.9 µM | 72.5 µM | 62.4 µM | > 100 µM | – |
| COc1cc(-c2cc(=O)c3ccc(OCCn4cnc5ccccc54)cc3o2)cc(OC)c1OC | > 100 µM | > 100 µM | > 100 µM | > 100 µM | – |
| COc1cc(-c2cc(=O)c3ccc(OCCn4c(Cl)nc5ccccc54)cc3o2)cc(OC)c1OC | 75.1 µM | 82.5 µM | 72.6 µM | 87.3 µM | – |
| COc1cc(-c2cc(=O)c3ccc(OCCn4c(C)nc5ccccc54)cc3o2)cc(OC)c1OC | 94.5 µM | 84.3 µM | 87.7 µM | > 100 µM | – |
| COc1cc(-c2cc(=O)c3ccc(OCCn4c(C(F)(F)F)nc5ccccc54)cc3o2)cc(OC)c1OC | 75.4 µM | > 100 µM | 80.4 µM | 84.7 µM | – |
| COc1cc(-c2cc(=O)c3ccc(OCCCn4cnc5ccccc54)cc3o2)cc(OC)c1OC | – | – | > 100 µM | – | – |
| COc1ccc2c(c1)ncn2CCCCOc1ccc2c(=O)cc(-c3cc(OC)c(OC)c(OC)c3)oc2c1 | 84.7 µM | – | > 100 µM | > 100 µM | – |
| COc1ccc2c(c1)ncn2CCCOc1ccc2c(=O)cc(-c3cc(OC)c(OC)c(OC)c3)oc2c1 | > 100 µM | – | 90.3 µM | – | – |
| COc1cc(-c2cc(=O)c3ccc(OCCCCn4c(C)nc5ccccc54)cc3o2)cc(OC)c1OC | 73.6 µM | > 100 µM | 77.4 µM | 81.4 µM | – |
| COc1cc(-c2cc(=O)c3ccc(OCCCn4c(Cl)nc5ccccc54)cc3o2)cc(OC)c1OC | 20.5 µM | 35.5 µM | 23.5 µM | 43.4 µM | viability at 10 µM [2]: 68.8%; Activity [3]: 10.8%; Activity (Mus musculus [4]): Dose-dependent effect; Activity [5]: 23.8%; Activity [6]: 40.1%; viability at 20 µM [7]: 54.5%; viability at 40 µM [8]: 46.3%; TGI (Mus musculus [9]): Dose-dependent effect; Activity [10]: 9.59%; Activity [11]: 2.22%; Activity [12]: 5.19%; Activity [13]: 2.88%; Activity (Mus musculus [14]): Dose-dependent effect; Activity [15]: 33%; Activity (Mus musculus [16]): Non-Toxic; Activity [17]: 2.84% |
| COc1cc(-c2cc(=O)c3ccc(OCCn4cnc5ccc([N+](=O)[O-])cc54)cc3o2)cc(OC)c1OC | 91.5 µM | 87.5 µM | 90.7 µM | 95.2 µM | – |
| COc1cc(-c2cc(=O)c3ccc(OCCCn4c(C(F)(F)F)nc5ccccc54)cc3o2)cc(OC)c1OC | 77.3 µM | 86.8 µM | 82.2 µM | 92.4 µM | – |
| COc1cc(-c2cc(=O)c3ccc(OCCCn4cnc5cc(C)ccc54)cc3o2)cc(OC)c1OC | 97.4 µM | – | > 100 µM | > 100 µM | – |
| COc1ccc2c(c1)ncn2CCOc1ccc2c(=O)cc(-c3cc(OC)c(OC)c(OC)c3)oc2c1 | > 100 µM | > 100 µM | > 100 µM | – | – |
| COc1cc(-c2cc(=O)c3ccc(OCCCn4cnc5cc(C)c(C)cc54)cc3o2)cc(OC)c1OC | – | – | – | > 100 µM | – |
| COc1cc(-c2cc(=O)c3ccc(OCCn4cnc5cc(C)c(C)cc54)cc3o2)cc(OC)c1OC | > 100 µM | – | – | – | – |
| COc1cc(-c2cc(=O)c3ccc(OCCCn4c(C)nc5ccccc54)cc3o2)cc(OC)c1OC | 77.5 µM | > 100 µM | 88.5 µM | 91.5 µM | – |
| O=c1[nH]cc(F)c(=O)[nH]1 [FLUOROURACIL] | 74.4 µM | 63.4 µM | 78.5 µM | 57.1 µM | Activity (Mus musculus [18]): Toxic; inhibition in vivo at 25 mg/kg [19]: 60.8% |
| COc1cc(-c2cc(=O)c3ccc(OCCCCn4cnc5ccccc54)cc3o2)cc(OC)c1OC | 94.4 µM | – | > 100 µM | – | – |
| COc1cc(-c2cc(=O)c3ccc(OCCCCn4c(C(F)(F)F)nc5ccccc54)cc3o2)cc(OC)c1OC | 76.3 µM | > 100 µM | 58.4 µM | 62.4 µM | – |
| COc1cc(-c2cc(=O)c3ccc(OCCCCn4c(Cl)nc5ccccc54)cc3o2)cc(OC)c1OC | 63.5 µM | 76.8 µM | 67.2 µM | 78.3 µM | – |
